Each structure is given as a SMILES string. Calls of active or inactive are those of the source.

Target in the first assay: not listed separately
Nature of the assay: Inhibition of human intestinal CE-mediated O-nitrophenyl acetate hydrolysis by spectrophotometry. The method in brief: (§1)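 Enzyme activity read spectrophotometrically as release of o-nitrophenol from o-nitrophenyl acetate across increasing inhibitor concentrations. Inhibitors were freshly dissolved in DMSO, typically as 10mM stocks. Fractional inhibition was plotted against inhibitor concentration and fitted to a partial-inhibition equation including Ks, α and β. Inhibition mode was chosen by Akaike's information criteria, and Ki was taken from the best-fit model.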
`Cc1c(C)c(NS(=O)(=O)c2ccc(Cl)cc2)c(C)c(C)c1NS(=O)(=O)c1ccc(Cl)cc1` showed a Ki of 2010 nM.

Regarding `O=S(=O)(Nc1ccc(NS(=O)(=O)c2ccc(F)c(F)c2)cc1)c1ccccc1`, the Ki stood at 488 nM.

`Cc1c(C)c(NS(=O)(=O)c2ccc(Cl)c(Cl)c2)c(C)c(C)c1NS(=O)(=O)c1ccc(Cl)c(Cl)c1` came in with a Ki of 344 nM. The Ki values of the last two compounds are within 1.5-fold of each other.

Take `COc1ccc(S(=O)(=O)Nc2ccc(NS(=O)(=O)c3ccc(F)cc3)cc2)cc1`: the Ki was found to be 568 nM.

In turn, `O=S(=O)(Nc1cc(Br)c(NS(=O)(=O)c2ccc(Cl)cc2)cc1Br)c1ccc(Cl)cc1` displayed a Ki greater than 100000 nM.

In turn, `CNC(=O)c1ccc(S(=O)(=O)Nc2ccc(NS(=O)(=O)c3ccc(F)cc3)cc2)cc1` had an inhibitory constant (Ki) greater than 100000 nM.

In the case of `O=S(=O)(Nc1ccc(NS(=O)(=O)c2ccc3ccccc3c2)cc1)c1ccc2ccccc2c1`, the affinity, expressed as Ki, was 1580 nM.

As to `O=S(=O)(Nc1ccc(NS(=O)(=O)c2cc(F)cc(F)c2)cc1)c1cc(F)cc(F)c1`, affinity was put at a Ki of 246 nM.

In turn, `Cc1c(C)c(NS(=O)(=O)c2cccc(Br)c2)c(C)c(C)c1NS(=O)(=O)c1cccc(Br)c1` showed an inhibitory constant (Ki) of 1570 nM.

In turn, `O=S(=O)(Nc1ccc(NS(=O)(=O)c2cc(Cl)c(Cl)cc2Cl)cc1)c1cc(Cl)c(Cl)cc1Cl` showed an inhibitory constant (Ki) greater than 100000 nM.

As to `O=S(=O)(Nc1ccc(NS(=O)(=O)c2ccc(Cl)c(Cl)c2)cc1)c1ccc(Cl)c(Cl)c1`, the inhibition constant (Ki) came to 91.5 nM.

The compound `Cc1ccc(S(=O)(=O)Nc2ccc(NS(=O)(=O)c3ccc(F)cc3)cc2)cc1` returned a Ki of 281 nM.

In the case of `O=S(=O)(Nc1c(F)c(F)c(NS(=O)(=O)c2ccc(F)cc2)c(F)c1F)c1ccc(F)cc1`, affinity was put at a Ki of 314 nM.

The compound `O=S(=O)(Nc1ccc(NS(=O)(=O)c2ccccc2F)cc1)c1ccccc1F` gave a Ki of 1450 nM.

A further assay deals with T1, Liver carboxylesterase 1 (Homo sapiens, UniProt P23141).
T1 sequence (P23141 whole entry): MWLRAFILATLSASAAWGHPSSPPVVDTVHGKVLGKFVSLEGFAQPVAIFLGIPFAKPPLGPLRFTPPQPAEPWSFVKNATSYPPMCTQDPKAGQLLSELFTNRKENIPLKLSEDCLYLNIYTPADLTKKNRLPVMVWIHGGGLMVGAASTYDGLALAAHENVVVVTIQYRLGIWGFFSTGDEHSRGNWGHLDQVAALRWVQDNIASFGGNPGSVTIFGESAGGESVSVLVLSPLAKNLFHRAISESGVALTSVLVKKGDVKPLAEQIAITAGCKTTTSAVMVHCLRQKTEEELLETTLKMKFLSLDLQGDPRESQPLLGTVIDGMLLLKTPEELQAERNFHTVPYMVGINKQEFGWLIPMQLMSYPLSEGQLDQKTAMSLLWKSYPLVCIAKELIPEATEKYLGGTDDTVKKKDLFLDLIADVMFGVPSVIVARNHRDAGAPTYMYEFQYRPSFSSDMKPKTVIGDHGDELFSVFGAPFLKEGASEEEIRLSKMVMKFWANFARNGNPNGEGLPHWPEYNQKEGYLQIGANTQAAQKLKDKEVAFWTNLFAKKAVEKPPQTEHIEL
Kind of assay: Inhibition of human liver CE1-mediated O-nitrophenyl acetate hydrolysis by spectrophotometry. The method in brief:
as §1
In the case of `Cc1c(C)c(NS(=O)(=O)c2ccc(Cl)cc2)c(C)c(C)c1NS(=O)(=O)c1ccc(Cl)cc1`, the inhibitory constant (Ki) was greater than 100000 nM.

Regarding `O=S(=O)(Nc1ccc(NS(=O)(=O)c2ccc(F)c(F)c2)cc1)c1ccccc1`, the inhibition constant Ki was greater than 100000 nM.

In the case of `Cc1c(C)c(NS(=O)(=O)c2ccc(Cl)c(Cl)c2)c(C)c(C)c1NS(=O)(=O)c1ccc(Cl)c(Cl)c1`, the inhibitory constant (Ki) was greater than 100000 nM.

Consider `COc1ccc(S(=O)(=O)Nc2ccc(NS(=O)(=O)c3ccc(F)cc3)cc2)cc1`, for which the Ki is greater than 100000 nM.

For `O=S(=O)(Nc1cc(Br)c(NS(=O)(=O)c2ccc(Cl)cc2)cc1Br)c1ccc(Cl)cc1`, the Ki was greater than 100000 nM.

`CNC(=O)c1ccc(S(=O)(=O)Nc2ccc(NS(=O)(=O)c3ccc(F)cc3)cc2)cc1` gave a Ki greater than 100000 nM.

As to `O=S(=O)(Nc1ccc(NS(=O)(=O)c2ccc3ccccc3c2)cc1)c1ccc2ccccc2c1`, the inhibitory constant (Ki) was greater than 100000 nM.

As for `O=S(=O)(Nc1ccc(NS(=O)(=O)c2cc(F)cc(F)c2)cc1)c1cc(F)cc(F)c1`, the Ki was greater than 100000 nM.

`Cc1c(C)c(NS(=O)(=O)c2cccc(Br)c2)c(C)c(C)c1NS(=O)(=O)c1cccc(Br)c1` had an inhibition constant (Ki) greater than 100000 nM.

With `O=S(=O)(Nc1ccc(NS(=O)(=O)c2cc(Cl)c(Cl)cc2Cl)cc1)c1cc(Cl)c(Cl)cc1Cl`, the Ki is greater than 100000 nM.

For `O=S(=O)(Nc1ccc(NS(=O)(=O)c2ccc(Cl)c(Cl)c2)cc1)c1ccc(Cl)c(Cl)c1`, the Ki was greater than 100000 nM.

Regarding `Cc1ccc(S(=O)(=O)Nc2ccc(NS(=O)(=O)c3ccc(F)cc3)cc2)cc1`, the inhibitory constant (Ki) was greater than 100000 nM.

The compound `O=S(=O)(Nc1c(F)c(F)c(NS(=O)(=O)c2ccc(F)cc2)c(F)c1F)c1ccc(F)cc1` displayed an inhibitory constant (Ki) greater than 100000 nM.

The compound `O=S(=O)(Nc1ccc(NS(=O)(=O)c2ccccc2F)cc1)c1ccccc1F` showed an inhibition constant (Ki) greater than 100000 nM.

Another assay deals with Acetylcholinesterase (Homo sapiens) (UniProt P22303). Kind of assay: Inhibition of human AchE using acetylthiocholine as substrate by spectrophotometric multiwell plate assay.
Acetylcholinesterase (Homo sapiens), sequence (P22303 whole entry): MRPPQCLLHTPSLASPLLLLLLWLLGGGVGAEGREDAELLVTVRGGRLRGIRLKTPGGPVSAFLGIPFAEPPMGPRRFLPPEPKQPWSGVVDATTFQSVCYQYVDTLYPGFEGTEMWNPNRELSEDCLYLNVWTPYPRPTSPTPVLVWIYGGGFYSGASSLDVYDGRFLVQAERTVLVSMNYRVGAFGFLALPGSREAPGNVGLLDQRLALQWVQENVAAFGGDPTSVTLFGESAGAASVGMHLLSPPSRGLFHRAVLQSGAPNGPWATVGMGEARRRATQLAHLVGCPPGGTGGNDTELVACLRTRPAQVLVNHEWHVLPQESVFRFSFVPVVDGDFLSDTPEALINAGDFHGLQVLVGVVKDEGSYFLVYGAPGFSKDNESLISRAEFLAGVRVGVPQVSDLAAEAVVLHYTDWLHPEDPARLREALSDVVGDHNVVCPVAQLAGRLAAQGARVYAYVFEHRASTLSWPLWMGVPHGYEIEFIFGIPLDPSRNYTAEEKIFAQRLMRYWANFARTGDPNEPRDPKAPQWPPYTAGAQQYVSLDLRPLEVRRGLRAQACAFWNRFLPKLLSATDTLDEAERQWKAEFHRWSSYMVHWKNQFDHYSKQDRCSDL
In the case of `Cc1c(C)c(NS(=O)(=O)c2ccc(Cl)cc2)c(C)c(C)c1NS(=O)(=O)c1ccc(Cl)cc1`, the result was inactive.

On to `O=S(=O)(Nc1ccc(NS(=O)(=O)c2ccc(F)c(F)c2)cc1)c1ccccc1`, for which the result was inactive.

Regarding `Cc1c(C)c(NS(=O)(=O)c2ccc(Cl)c(Cl)c2)c(C)c(C)c1NS(=O)(=O)c1ccc(Cl)c(Cl)c1`, the result was inactive.

Consider `COc1ccc(S(=O)(=O)Nc2ccc(NS(=O)(=O)c3ccc(F)cc3)cc2)cc1`, for which the result was inactive.

Regarding `O=S(=O)(Nc1cc(Br)c(NS(=O)(=O)c2ccc(Cl)cc2)cc1Br)c1ccc(Cl)cc1`, the result was inactive.

For the compound `CNC(=O)c1ccc(S(=O)(=O)Nc2ccc(NS(=O)(=O)c3ccc(F)cc3)cc2)cc1`, the outcome was inactive.

With `O=S(=O)(Nc1ccc(NS(=O)(=O)c2ccc3ccccc3c2)cc1)c1ccc2ccccc2c1`, the result was inactive.

Take `O=S(=O)(Nc1ccc(NS(=O)(=O)c2cc(F)cc(F)c2)cc1)c1cc(F)cc(F)c1`: the outcome was inactive.

Turning to `Cc1c(C)c(NS(=O)(=O)c2cccc(Br)c2)c(C)c(C)c1NS(=O)(=O)c1cccc(Br)c1`, the result was inactive.

Regarding `O=S(=O)(Nc1ccc(NS(=O)(=O)c2cc(Cl)c(Cl)cc2Cl)cc1)c1cc(Cl)c(Cl)cc1Cl`, the outcome was inactive.

For the compound `O=S(=O)(Nc1ccc(NS(=O)(=O)c2ccc(Cl)c(Cl)c2)cc1)c1ccc(Cl)c(Cl)c1`, the outcome was inactive.

Regarding `Cc1ccc(S(=O)(=O)Nc2ccc(NS(=O)(=O)c3ccc(F)cc3)cc2)cc1`, the result was inactive.

As for `O=S(=O)(Nc1c(F)c(F)c(NS(=O)(=O)c2ccc(F)cc2)c(F)c1F)c1ccc(F)cc1`, the result was inactive.

As to `O=S(=O)(Nc1ccc(NS(=O)(=O)c2ccccc2F)cc1)c1ccccc1F`, the outcome was inactive.

For the next assay, the target named is Cholinesterase (Homo sapiens) (UniProt P06276). Kind of assay: Inhibition of human BchE using butyrylthiocholine as substrate by spectrophotometric multiwell plate assay.
Cholinesterase (Homo sapiens), sequence (P06276 whole entry): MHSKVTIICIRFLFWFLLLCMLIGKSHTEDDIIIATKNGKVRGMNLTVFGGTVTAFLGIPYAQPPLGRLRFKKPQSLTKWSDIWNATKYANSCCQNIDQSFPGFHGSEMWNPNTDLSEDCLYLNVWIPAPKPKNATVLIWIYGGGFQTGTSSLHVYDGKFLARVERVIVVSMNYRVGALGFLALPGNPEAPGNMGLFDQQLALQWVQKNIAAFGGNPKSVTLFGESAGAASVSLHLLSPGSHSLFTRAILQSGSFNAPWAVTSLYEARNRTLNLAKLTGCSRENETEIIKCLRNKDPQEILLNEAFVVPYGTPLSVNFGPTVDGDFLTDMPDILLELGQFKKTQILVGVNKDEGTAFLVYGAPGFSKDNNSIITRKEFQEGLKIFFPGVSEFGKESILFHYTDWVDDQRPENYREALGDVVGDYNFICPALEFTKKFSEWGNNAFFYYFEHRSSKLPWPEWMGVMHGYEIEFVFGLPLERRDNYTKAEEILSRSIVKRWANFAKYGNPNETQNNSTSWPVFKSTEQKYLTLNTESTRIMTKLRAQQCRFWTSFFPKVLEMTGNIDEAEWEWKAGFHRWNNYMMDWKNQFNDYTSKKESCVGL
On to `Cc1c(C)c(NS(=O)(=O)c2ccc(Cl)cc2)c(C)c(C)c1NS(=O)(=O)c1ccc(Cl)cc1`, for which the outcome was inactive.

Take `O=S(=O)(Nc1ccc(NS(=O)(=O)c2ccc(F)c(F)c2)cc1)c1ccccc1`: the outcome was inactive.

Turning to `Cc1c(C)c(NS(=O)(=O)c2ccc(Cl)c(Cl)c2)c(C)c(C)c1NS(=O)(=O)c1ccc(Cl)c(Cl)c1`, the result was inactive.

As to `COc1ccc(S(=O)(=O)Nc2ccc(NS(=O)(=O)c3ccc(F)cc3)cc2)cc1`, the result was inactive.

On to `O=S(=O)(Nc1cc(Br)c(NS(=O)(=O)c2ccc(Cl)cc2)cc1Br)c1ccc(Cl)cc1`, for which the result was inactive.

As to `CNC(=O)c1ccc(S(=O)(=O)Nc2ccc(NS(=O)(=O)c3ccc(F)cc3)cc2)cc1`, the result was inactive.

For `O=S(=O)(Nc1ccc(NS(=O)(=O)c2ccc3ccccc3c2)cc1)c1ccc2ccccc2c1`, the outcome was inactive.

With `O=S(=O)(Nc1ccc(NS(=O)(=O)c2cc(F)cc(F)c2)cc1)c1cc(F)cc(F)c1`, the outcome was inactive.

Turning to `Cc1c(C)c(NS(=O)(=O)c2cccc(Br)c2)c(C)c(C)c1NS(=O)(=O)c1cccc(Br)c1`, the result was inactive.

Regarding `O=S(=O)(Nc1ccc(NS(=O)(=O)c2cc(Cl)c(Cl)cc2Cl)cc1)c1cc(Cl)c(Cl)cc1Cl`, the outcome was inactive.

Turning to `O=S(=O)(Nc1ccc(NS(=O)(=O)c2ccc(Cl)c(Cl)c2)cc1)c1ccc(Cl)c(Cl)c1`, the result was inactive.

Consider `Cc1ccc(S(=O)(=O)Nc2ccc(NS(=O)(=O)c3ccc(F)cc3)cc2)cc1`, for which the result was inactive.

`O=S(=O)(Nc1c(F)c(F)c(NS(=O)(=O)c2ccc(F)cc2)c(F)c1F)c1ccc(F)cc1`: the result was inactive.

For `O=S(=O)(Nc1ccc(NS(=O)(=O)c2ccccc2F)cc1)c1ccccc1F`, the outcome was inactive.

The values above are taken from ChEMBL document CHEMBL1137015, “Improved, selective, human intestinal carboxylesterase inhibitors designed to modulate 7-ethyl-10-[4-(1-piperidino)-1-piperidino]carbonyloxycamptothecin (Irinotecan; CPT-11) toxicity” (J Med Chem, 2009).
